According to article PMC8259413 (Biochemistry, 2015):

Assays:
[1] = biological target: Pol β binary complex (Pol β/sngDNA) (Rattus norvegicus, UniProt P06766); assay type: binding; conditions: for ΔH of binding (ITC) / ΔS of binding (ITC): binding to Pol β binary complex, 23 °C
Method in brief: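 Binary complex formed with 20-mer single-nucleotide-gapped duplex DNA (DNA:protein ~1.5:1). Ligands were nonhydrolyzable α,β-imido dNTP analogues, titrated in matched buffer (50 mM HEPES, 100 mM NaCl, 5 mM MgCl₂, 2 mM DTT, pH 7.4) at 1000 rpm with 250 s between injections. Matching analogue: 0.2 mM into 0.013 mM complex. Mismatching analogue: 6 mM into 0.106 mM complex.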

[2] = biological target: binary Pol β complex (Pol β/sngDNA) (Homo sapiens, UniProt P06746); assay: NMR lineshape analysis; assay type: binding, rat
Method in brief: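 It was titrated with Mg²⁺-containing nonhydrolyzable matching (0–2:1) or mismatching (0.15–4.6:1) dNTP analogue, followed by ¹H–¹⁵N TROSY/HSQC. Resonances resolved in both dimensions throughout were fitted to a two-state model for koff and KD.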

fold weaker binding than the matching nucleotide ([1]; based upon ITC data)	ΔH of binding (ITC) [1] [kJ/mol]	ΔS of binding (ITC) [1] [J/mol−K]	fold greater koff than that measured for the matching nucleotide ([2]; NMR line shape data)	kex of nucleotide binding/dissociation within the binding cavity ([2]; in the presence of 3.0 mM dApNHpp, estimated) [s⁻¹]	koff (NMR lineshape analysis) ([2]; two-state model, global fit of nine residues, 23 °C) [s⁻¹]	Compound
approximately 300 fold	37 ± 9	195 ± 32	approximately 50 fold	~7000		Nc1ncnc2c1ncn2[C@H]1C[C@H](O)[C@@H](COP(=O)(O)NP(=O)(O)OP(=O)(O)O)O1 [dApNHpp, 2′-deoxyadenosine-5′[(α,β)-imido]triphosphate]
	93 ± 1	432 ± 5			5.1	Nc1ccn([C@H]2C[C@H](O)[C@@H](COP(=O)(O)NP(=O)(O)OP(=O)(O)O)O2)c(=O)n1 [dCpNHpp, 2′-Deoxycytidine-5′-[(α,β)-imido]triphosphate]
